Consider 18 molecules from ChEMBL document CHEMBL1135776, “Benzo- and cyclohexanomazindol analogues as potential inhibitors of the cocaine binding site at the dopamine transporter” (J Med Chem, 2002).

Assay [1] addresses T1, Sodium-dependent dopamine transporter (Homo sapiens, UniProt Q01959). The experiment in a line: (§1) Ratio of the IC50 value of Mazindol to that in guinea pig was determined. Type of assay: functional. The note with it: Cavia porcellus; target entry is the homologue from another species.
The test system of assay [2] is HEK293. The experiment in a line: Ability to block the uptake of [3H]NE (norepinephrine) in HEK-hNET cells. Type of assay: functional, cell-based. The conditions noted are these: Homo sapiens.
The test system of assay [3] is HEK293. The assay can be described thus: Ability to block the uptake of [3H]- 5- HT(serotonin) in HEK-hSERT cells. The conditions noted are these: Homo sapiens. It counts as functional, cell-based.
Assay [4] concerns the target T2, Sodium-dependent noradrenaline transporter (Homo sapiens, UniProt P23975). The assay can be described thus: Inhibition of [125I]- RTI -55 binding at the Norepinephrine transporter sites on HEK-hNET cells. Type of assay: cell-based. An outline of the steps:
(§2)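 Membranes from HEK293 cells expressing hDAT, hSERT or hNET (about 10–15 μg protein) preincubated 10 min with compound in Krebs-HEPES pH 7.4 containing pargyline, tropolone and ascorbate. Then [125I]RTI-55 (40–80 pM final) added, 90 min at 25 °C, filtration. […] Duplicates, two or three experiments; IC50 converted to Ki by Cheng-Prusoff.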

Assay [5] deals with Sodium-dependent serotonin transporter (Homo sapiens, UniProt P31645). The assay can be described thus: Inhibition of [125I]- RTI -55 binding at the Serotonin transporter sites on HEK-hSERT cells. Type of assay: cell-based. An outline of the steps:
as §2

Assay [6] has as its target T1, Sodium-dependent dopamine transporter. The assay can be described thus: Inhibition of [125I]- RTI -55 binding at the Dopamine transporter sites on HEK-hDAT cells. It counts as cell-based. An outline of the steps:
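Membranes from HEK293 cells expressing hDAT, hSERT or hNET (about 10–15 μg protein) preincubated 10 min with compound in Krebs-HEPES pH 7.4 containing pargyline, tropolone and ascorbate. Duplicates, two or three experiments; IC50 converted to Ki by Cheng-Prusoff.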

Assay [7] has as its system HEK293. The assay can be described thus: Ability to block the uptake of [3H]- DA(dopamine) in HEK-hDAT cells. It counts as functional, cell-based. The note with it: Homo sapiens.
Assay [8] has as its target Monoamine transporters; Norepinephrine & dopamine (Homo sapiens) (UniProt Q01959+P23975). The assay can be described thus: Selectivity ratio as ratio of IC50 value against NET to that of DAT. It counts as protein assay.
Assay [9] addresses Monoamine transporters; serotonin & dopamine (Homo sapiens) (UniProt P31645+Q01959). The experiment in a line: Selectivity ratio as ratio of IC50 value against SERT to that of DAT. It counts as protein assay.
Assay [10] is described as follows: Discrimination ratio against NET as ratio of IC50 to that of Ki uptake to NET. Type of assay: functional. An outline of the steps: (§3)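 Ratio of uptake IC50 in transporter-expressing HEK293 cells to [125I]RTI-55 binding Ki at the same human transporter (DAT, SERT or NET). Both were measured in this work: uptake with 20 nM [3H]amine for 10 min at 25 °C, binding for 90 min at 25 °C.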

Assay [11] is described as follows: Discrimination ratio against SERT as ratio of IC50 to that of Ki uptake to SERT. Type of assay: functional. An outline of the steps:
as §3

Assay [12] relates to HEK hDAT. The assay can be described thus: Ratio of the IC50 against DAT in HEK hDAT cells to that of guinea pig striatal membranes. It counts as cell-based.
For assay [13], the system named is HEK hDAT. The assay can be described thus: Ratio of the IC50 against DAT in HEK hDAT cells to that of rat striatal membranes. Type of assay: cell membranes. The conditions noted are these: Membrane.
Assay [14] in a line: Ratio of the IC50 against DAT in rat striatal membranes to that of guinea pig striatal membranes. Type of assay: cell membranes. The conditions noted are these: Membrane.
Assay [15] is described as follows: Discrimination ratio against DAT as ratio of IC50 to that of Ki uptake to DAT. It counts as functional. The gist of the method: as §3
For assay [16], the target named is Sodium-dependent dopamine transporter (Rattus norvegicus, UniProt P23977). The experiment in a line: Ability to displace [3H]WIN-35428 from dopamine transporter on rat striatal membrane. An outline of the steps: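 Rat (male Sprague–Dawley, 200–225 g) striatal membranes in modified Krebs-HEPES pH 7.4; 2.5 mg tissue (wet weight) per tube with 1.5 nM [3H]WIN 35,428. Membranes preincubated 5 min with test compound, then incubated 60 min on ice. Nonspecific binding defined with 0.1 mM cocaine. Filtration over BSA-soaked GF/B filters, scintillation counting; triplicate samples.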

Assay [17] can be described thus: as §1. It counts as functional.
Assay [18] concerns the target T2, Sodium-dependent noradrenaline transporter. The experiment in a line: Displacement of [125I]RTI-55 from human Norepinephrine transporter expressed in HEK cells. Type of assay: cell-based, HEK293. An outline of the steps:
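Membranes from HEK293 cells expressing hNET, about 10–15 μg protein per tube. Compounds diluted from 10 mM DMSO stock, preincubated 10 min, then 40–80 pM [125I]RTI-55 added, 90 min at 25 °C in Krebs-HEPES pH 7.4. […] GF/C filtration; two or three experiments in duplicate; IC50 converted to Ki by Cheng-Prusoff.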

Chain of Sodium-dependent serotonin transporter (P31645 whole entry): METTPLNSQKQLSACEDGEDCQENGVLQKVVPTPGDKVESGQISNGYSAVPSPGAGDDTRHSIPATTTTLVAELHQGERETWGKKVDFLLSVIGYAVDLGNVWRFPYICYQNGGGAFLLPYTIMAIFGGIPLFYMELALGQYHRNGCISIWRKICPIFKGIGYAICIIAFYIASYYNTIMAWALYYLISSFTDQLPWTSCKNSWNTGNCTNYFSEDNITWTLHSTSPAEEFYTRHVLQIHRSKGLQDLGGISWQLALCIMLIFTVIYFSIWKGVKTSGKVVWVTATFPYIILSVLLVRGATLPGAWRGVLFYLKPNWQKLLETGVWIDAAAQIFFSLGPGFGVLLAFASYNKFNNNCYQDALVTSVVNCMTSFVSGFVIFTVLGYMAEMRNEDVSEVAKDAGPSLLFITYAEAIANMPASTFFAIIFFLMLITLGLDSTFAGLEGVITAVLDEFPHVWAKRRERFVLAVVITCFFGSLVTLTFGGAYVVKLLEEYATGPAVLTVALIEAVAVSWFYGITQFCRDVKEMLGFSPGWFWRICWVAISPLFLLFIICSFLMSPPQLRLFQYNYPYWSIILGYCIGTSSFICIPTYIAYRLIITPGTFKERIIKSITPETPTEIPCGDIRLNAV
Chain of Monoamine transporters; serotonin & dopamine (Homo sapiens) (P31645 whole entry, looked up): as the sequence (P31645 whole entry) above
Chain of Monoamine transporters; serotonin & dopamine (Homo sapiens) (Q01959 whole entry, looked up): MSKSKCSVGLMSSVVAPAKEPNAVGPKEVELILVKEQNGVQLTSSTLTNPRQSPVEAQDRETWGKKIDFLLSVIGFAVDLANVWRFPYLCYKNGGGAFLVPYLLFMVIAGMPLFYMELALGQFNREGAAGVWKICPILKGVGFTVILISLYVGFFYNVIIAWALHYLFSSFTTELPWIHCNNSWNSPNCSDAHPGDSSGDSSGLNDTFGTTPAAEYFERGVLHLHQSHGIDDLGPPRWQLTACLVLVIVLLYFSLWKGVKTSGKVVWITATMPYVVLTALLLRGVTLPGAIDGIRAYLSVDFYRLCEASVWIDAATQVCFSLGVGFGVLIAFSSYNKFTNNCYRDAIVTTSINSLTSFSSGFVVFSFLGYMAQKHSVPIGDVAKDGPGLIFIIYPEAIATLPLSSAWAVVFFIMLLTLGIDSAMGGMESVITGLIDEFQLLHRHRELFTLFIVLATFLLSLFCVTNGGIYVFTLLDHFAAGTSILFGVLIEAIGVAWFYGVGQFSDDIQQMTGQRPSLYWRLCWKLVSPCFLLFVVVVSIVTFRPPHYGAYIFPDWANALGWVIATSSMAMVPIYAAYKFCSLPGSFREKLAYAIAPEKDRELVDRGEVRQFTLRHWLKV
T1 sequence (Q01959 whole entry): as the sequence (Q01959 whole entry, looked up) above
T2 sequence (P23975 whole entry): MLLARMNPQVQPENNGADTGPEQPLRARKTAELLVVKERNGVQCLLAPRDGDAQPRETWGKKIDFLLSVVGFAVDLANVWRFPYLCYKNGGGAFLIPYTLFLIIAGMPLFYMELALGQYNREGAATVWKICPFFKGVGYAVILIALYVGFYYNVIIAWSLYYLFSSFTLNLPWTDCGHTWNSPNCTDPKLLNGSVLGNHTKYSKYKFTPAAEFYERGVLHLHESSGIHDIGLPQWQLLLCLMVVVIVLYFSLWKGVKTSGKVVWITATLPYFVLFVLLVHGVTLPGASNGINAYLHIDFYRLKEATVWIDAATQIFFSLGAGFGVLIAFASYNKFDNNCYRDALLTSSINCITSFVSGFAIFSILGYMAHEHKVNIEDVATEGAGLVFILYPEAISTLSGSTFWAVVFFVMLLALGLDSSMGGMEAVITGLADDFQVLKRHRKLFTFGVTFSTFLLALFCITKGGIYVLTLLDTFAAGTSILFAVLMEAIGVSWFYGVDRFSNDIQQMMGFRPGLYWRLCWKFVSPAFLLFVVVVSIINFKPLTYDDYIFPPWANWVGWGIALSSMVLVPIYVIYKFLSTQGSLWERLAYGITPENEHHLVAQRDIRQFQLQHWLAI
Chain of Monoamine transporters; Norepinephrine & dopamine (Homo sapiens) (P23975 whole entry, looked up): as the sequence (P23975 whole entry) above
Chain of Monoamine transporters; Norepinephrine & dopamine (Homo sapiens) (Q01959 whole entry, looked up): as the sequence (Q01959 whole entry, looked up) above
Chain of Sodium-dependent dopamine transporter (Rattus norvegicus, UniProt P23977) (P23977 whole entry): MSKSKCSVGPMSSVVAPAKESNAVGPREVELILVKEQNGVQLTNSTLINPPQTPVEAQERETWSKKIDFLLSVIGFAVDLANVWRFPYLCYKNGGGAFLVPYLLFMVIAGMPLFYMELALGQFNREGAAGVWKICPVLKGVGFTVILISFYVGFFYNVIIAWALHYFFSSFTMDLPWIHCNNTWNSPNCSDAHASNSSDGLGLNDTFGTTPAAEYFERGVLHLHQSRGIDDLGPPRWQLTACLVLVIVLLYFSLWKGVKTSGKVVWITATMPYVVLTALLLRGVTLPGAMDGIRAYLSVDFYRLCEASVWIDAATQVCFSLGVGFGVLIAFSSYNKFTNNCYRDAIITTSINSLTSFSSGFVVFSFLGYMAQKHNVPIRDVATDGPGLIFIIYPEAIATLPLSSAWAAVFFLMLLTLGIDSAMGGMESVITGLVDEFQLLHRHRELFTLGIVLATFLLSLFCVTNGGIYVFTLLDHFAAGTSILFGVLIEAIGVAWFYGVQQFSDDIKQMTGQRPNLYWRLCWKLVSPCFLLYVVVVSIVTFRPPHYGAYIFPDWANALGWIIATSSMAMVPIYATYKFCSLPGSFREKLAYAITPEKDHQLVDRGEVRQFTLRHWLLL

Consider `OC1(c2ccc(Cl)cc2)c2ccccc2C2=NCc3ccccc3CN21` (stereo not drawn), for which, in assay [1], the Ratio was below 0.02.
Consider `OC1(c2ccc(Cl)cc2)c2cc3ccccc3cc2C2=NCCN21` (stereo not drawn), for which the Ratio in assay [1] was determined as 1.3.
`OC1(c2ccc(Cl)cc2)c2ccccc2-c2nc3ccccc3n21` (stereo not drawn): in assay [1], the Ratio is below 0.02.
Usually IC50 stands for the concentration that gives 50% inhibition. One may read the Ki as the dissociation constant of the complex between target and ligand, obtained from inhibition or displacement. For `OC1(c2ccc(Cl)cc2)c2ccccc2C2=NCCN21` (stereo not drawn) [MAZINDOL], the IC50 in assay [2] stood at 4.9 nM; in assay [3], 94 nM. Moreover, the values for the Ki in assay [4] and in assay [5] were 18 nM and 50 nM, respectively.
Turning to `OC1(c2ccc(Cl)cc2)c2c(ccc3ccccc23)C2=NCCN21` (stereo not drawn), in assay [1], the Ratio came to 0.2.
Regarding `OC1(c2cccc3ccccc23)c2ccccc2C2=NCCN21` (stereo not drawn), the Ratio in assay [1] is 0.02.
For `OC1(c2ccc3c(c2)CCCC3)c2ccccc2C2=NCCN21` (stereo not drawn), the Ratio in assay [1] is below 0.02.
Regarding `OC1(c2ccc3ccccc3c2)c2ccc3ccccc3c2C2=NCCN21` (stereo not drawn), the Ki in [6] is 2.83 nM; in assay [4], 5.2 nM; in assay [5] it was 11 nM. The IC50 in [7] came out at 880 nM; in assay [2] it was 38 nM; in assay [3], 370 nM. Also, the Ratio in assay [8] came to 1.9; in assay [9], 3.9; in assay [10] it was 7; in [11], 34; in assay [12] it was 0.9; in [13], 0.07. Also, the Ratio in assay [14] came out at 11.6; in assay [1], 13; in assay [15], 311.
On to `OC1(c2ccc(Cl)cc2)c2ccccc2C2=N[C@H]3CCCC[C@@H]3N21` (stereo partly drawn), for which the Ki in assay [6] is 152 nM; in assay [4], 690 nM; in assay [5], 600 nM. The IC50 in assay [16] was 34.2 nM; in [7] it was 63 nM; in assay [2], 323 nM; in [3], above 10000 nM. The Ratio in assay [8] is 4.1; in assay [9], 3.9; in [10] it was 0.5; in assay [11] it was above 17; in assay [12], 56.3; in assay [13], 4.4. The Ratio in assay [14] was found to be 12.7; in [1] it was 15.8; in assay [15], 0.4.
On to `OC1(c2ccc3ccccc3c2)c2ccccc2C2=NCCN21` (stereo not drawn), for which the Ki in assay [6] stood at 45 nM; in [4], 11 nM; in assay [5], 2.3 nM. For the same molecule, the results for the IC50 in assay [7], in [2] and in [3] were 66 nM, 4.5 nM and 1.8 nM, respectively. In addition, the Ratio in assay [8] is 0.24; in assay [9], 0.05; in [10], 0.4; in assay [11], 0.8; in [12] it was 11; in assay [13] it was 1.9. In addition, the Ratio in assay [14] worked out at 5.7; in assay [1], 10.4; in [15] it was 1.5.
With `OC1(c2ccc3ccccc3c2)c2c(c3ccccc3c3ccccc23)C2=NCCN21` (stereo not drawn), in [17], the Ratio was below 0.02.
Same read-out and setting: under `OC1(c2ccc(Cl)cc2)c2c(c3ccccc3c3ccccc23)C2=NCCN21` (stereo not drawn) stands below 0.02.
As for `OC1(c2ccc(Cl)cc2)c2ccccc2C2=N[C@@H]3CCCC[C@@H]3N21` (stereo partly drawn), the Ratio in assay [1] came to 5.1.
Turning to `OC1(c2ccc(Cl)cc2)c2ccc3ccccc3c2C2=NCCCN21` (stereo not drawn), the Ki in [6] stood at 2.01 nM; in assay [4], 5.3 nM; in [5], 5.5 nM. Also, the IC50 in [7] was 366 nM; in assay [2], 53 nM; in [3], 700 nM. Moreover, the Ratio worked out at 2.6 in [8]; 2.8 in assay [9]; 10 in [10]; 127 in assay [11]; 1 in assay [12]; 0.05 in assay [13]. The results for the Ratio in assay [14], in assay [1] and in assay [15] were 17.8, 20.3 and 182, respectively.
For `OC1(c2ccc(Cl)cc2)c2ccc3ccccc3c2C2=NCCN21` (stereo not drawn), the Ki in assay [6] came out at 27.2 nM; in [4], 33.4 nM; in assay [5] it was 224 nM. Moreover, the IC50 turned out to be 85 nM in assay [7], 13 nM in [2] and 3210 nM in [3]. Moreover, the Ratio stood at 1.2 in assay [8]; 8.2 in [9]; 0.4 in assay [10]; 14.3 in assay [11]; 2.6 in assay [12]; 1.7 in assay [13]. Also, the Ratio was 1.5 in assay [14], 4 in [1] and 3.2 in [15].
Turning to `OC1(c2ccc(Cl)cc2)c2ccccc2C2=NCCCN21` (stereo not drawn), the Ki in [6] worked out at 1.7 nM; in assay [18] it was 18.2 nM; in assay [5], 39 nM. Besides, the IC50 in assay [7] came to 3.7 nM; in assay [2] it was 4.9 nM; in [3] it was 53 nM. Besides, the Ratio in assay [8] was 10.7; in assay [9], 22.9; in assay [10], 0.3; in [11], 1.4; in [1] it was 10.1; in [15], 2.2.
Take `OC1(c2ccc(Cl)cc2)c2ccc3ccccc3c2C2=N[C@H]3CCCC[C@@H]3N21` (mixture of isomers): the Ratio in [1] is below 0.02.
For `OC1(c2ccc(Cl)cc2)c2ccccc2C2=Nc3ccccc3CN21` (stereo not drawn), the Ratio in assay [1] is below 0.02.
